This is a sample that favours compounds with a hit; in the whole collection about 9.6% have one here.
PMI act hi M6P: increases human PMI activity with near-saturating mannose 6-phosphate; AID 1216; 0.34% of 190,000 active; activation factor at 20 µM; P34949; coupled PMI enzyme assay, resazurin fluorescence, 20 min; stronger effect = higher value; 1 = untreated enzyme, 0 = substrate-free blank;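 active = activation factor of 2 or more at 20 µM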
Target sequence (P34949 whole entry, looked up): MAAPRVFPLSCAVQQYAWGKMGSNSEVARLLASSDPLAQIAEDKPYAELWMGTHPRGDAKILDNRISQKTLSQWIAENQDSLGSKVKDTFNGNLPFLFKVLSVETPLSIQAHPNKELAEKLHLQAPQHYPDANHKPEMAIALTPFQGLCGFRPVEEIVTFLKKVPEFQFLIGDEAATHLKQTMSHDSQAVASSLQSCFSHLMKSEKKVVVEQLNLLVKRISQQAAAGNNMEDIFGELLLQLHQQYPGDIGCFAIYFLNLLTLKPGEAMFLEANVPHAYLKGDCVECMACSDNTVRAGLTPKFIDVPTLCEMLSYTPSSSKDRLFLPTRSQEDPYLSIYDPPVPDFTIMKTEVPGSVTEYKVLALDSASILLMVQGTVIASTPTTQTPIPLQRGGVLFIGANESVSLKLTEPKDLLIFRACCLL
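Technique: Diaphorase-driven resazurin-to-resorufin fluorescence, excitation 544, emission 590 nm | Assay system: Human PMI in coupled enzyme assay | Times: Enzyme reaction with compound 20 min at room temperature | Medium: HEPES-buffered pH 7.4 with magnesium and detergent | Reagent: Mannose-6-phosphate 1.0 mM (near-saturating) plus 0.22 mM NADP+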
PTEN del growth: PTEN-deleted cell growth suppression | HCT116 PTEN-null viability, CellTiter-Glo, 60 h; stronger effect = lower value | viability, % at 10 µM | 1.2% of 140,000 active;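 active = viability at or below a set limit, 4 SD under the median of all tested compounds, cut at about 3.7% in these data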;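 also: PTEN knockout HCT116 line with beta catenin targeted HCT116 as companion control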
HCT116 bCat-KO: beta-catenin-lacking colon tumor cell growth suppression | HCT116 beta-catenin knockout viability, CellTiter-Glo, 60 h; stronger effect = lower value | 1.5% of 140,000 active | viability, % at 10 µM;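 active = viability at or under a set limit, the compound median less 4 SD, cut at about 6% in these data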;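 also: 0% = Hyamine 1622 control at 20 µM and 100% = untreated cell control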
PMI act: increases human mannose-6-phosphate isomerase activity. AID 1214. activation factor at 20 µM. purified human PMI, coupled resazurin fluorescence, 20 min; stronger effect = higher value; 1 = vehicle control, 0 substrate-free wells. 0.005% of 190,000 active. P34949;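 active = activation factor of 2 or more at 20 µM, relative to plate controls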
L major viab: Leishmania major promastigote growth inhibition; Leishmania major promastigotes, resazurin fluorescence viability; inhibition, % at 10 µM; 9% of 200,000 active; AID 1063; in the data active = inhibition above about 50%;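 also: promastigotes grown with compound for 44 hours at 28 °C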
The depositor's hits bear a star; · = no result given.

SMILES | PMI act hi M6P | PTEN del growth | HCT116 bCat-KO | PMI act | L major viab
CCc1ccc(N2C(=O)Cc3c2nc(N)c(C#N)c3N)cc1 | 0.9 | 85 | 89 | 0.8 | 7
Cc1ccc(CNC(=O)c2cnccn2)cc1 | 1 | 102 | 93 | 1 | -8
Cn1c(CNc2nc3ccccc3n2CCN2CCCCC2)nc2ccccc21 | 1.1 | 71 | 66 | 1 | 99*
CN(Cc1ccccc1)c1ncc(C=O)s1 | 1 | · | · | 1 | -6
C=CCn1c(SCC(=O)Nc2cccc(OC)c2)nnc1-c1cccnc1 | 0.9 | 100 | 104 | 0.9 | -3
Cc1ccc(C(C)C)c(OCC(O)CN2CC(C)OC(C)C2)c1 (stereo unspecified) | 1 | 69 | 73 | 1 | 95*
Cc1ccccc1NS(=O)(=O)c1cc(S(C)(=O)=O)ccc1C | 1 | 103 | 100 | 1 | 54*
Cc1ccc(-c2nc(NC(=O)c3ccc(S(=O)(=O)N(CCC#N)CCC#N)cc3)sc2-c2ccccc2)cc1 | 1 | 23 | 51 | 0.9 | 18
CN1CCN(C(=S)c2ccc(Cl)cc2)CC1 | 1.1 | 111 | 100 | 1 | 90*
COc1ccc(-n2c(C)cc(-c3cn4cccc(C)c4n3)c2C)cc1 | 0.9 | · | · | 1 | 63*
COCCNc1c(-c2ccc(OC)cc2)nc2ccc(Cl)cn12 | 1.1 | · | · | 1.1 | 76*
Fc1ccc(NC(=S)N2CCn3cccc3C2c2cccnc2)cc1 (stereo unspecified) | 1 | · | · | 1 | 91*
O=C(CNC(=O)c1cccc(F)c1)N/N=C/c1cccc([N+](=O)[O-])c1 | 1 | 95 | 96 | 1 | 81*
Cc1ccc(C(C(=O)Nc2ccc3c(c2)OCO3)N(C)C(=O)Cc2c[nH]c3ccccc23)cc1 (stereo unspecified) | 0.9 | 67 | 71 | 0.9 | 70*
O=C(NCc1ccco1)C(c1ccccc1)N(Cc1ccccc1)C(=O)Cn1nnc2ccccc21 (stereo unspecified) | 1 | 81 | 98 | 1 | 12
COc1ccc(OC)c(CN2CCC(CO)(CCOc3ccccc3)CC2)c1 | 1 | · | · | 1 | 14
CCOC(=O)c1cc(C(=O)c2cc(F)ccc2O)coc1=N | 0.9 | 89 | 82 | 1 | -10
Cc1c(N=Cc2ccc(Br)s2)cccc1[N+](=O)[O-] | 1 | 89 | 99 | 0.9 | -3
O=C(O)c1ccccc1C(=O)c1ccc2c(c1)N(Cc1ccc(Cl)c(Cl)c1)C(=O)CO2 | 0.8 | · | · | 0.8 | 100*
O=C(N/N=C/c1ccc(-c2cccc([N+](=O)[O-])c2)o1)[C@H]1C[C@@H]1c1ccccc1 | 0.9 | 45 | 43 | 1 | 8
Cc1ccc(Cn2nnc3c(=O)n(Cc4ccccc4C)cnc32)cc1 | 1 | 101 | 93 | 1 | -10
S=C1NC2=C(CCC/C2=C\c2ccccc2)C(c2ccccc2)N1 (stereo unspecified) | 2.4* | 95 | 91 | 1.6 | 12
CCCCS(=O)(=O)/C=C\C1C2C=CC(C2)C1S(=O)(=O)CCCC (stereo unspecified) | 1 | 97 | 91 | 1 | -2
COc1ccc(O)c(CN2CCN(CCc3ccccc3)C(CCO)C2)c1 (stereo unspecified) | 0.7 | · | · | 0.9 | 77*
CC1(C)CC(=O)C(C=NCC2CCN(C(=S)Nc3cccc(Cl)c3)CC2)=C(O)C1 | 1 | · | · | 1 | -2
SMILES | PMI act hi M6P | PTEN del growth | HCT116 bCat-KO | PMI act | L major viab
N#Cc1ccc(NC(=O)Nc2ccc(Cl)cc2)cc1 | 1 | 3.4* | 4.0* | 0.9 | 28
Cc1cccc(NS(=O)(=O)c2ccc3c(c2)OCCO3)c1 | 1 | 83 | 91 | 0.9 | 74*
O=C(CN(Cc1ccc(F)cc1)C(=O)C1CSC(=O)C1)NC1CCCCC1 (stereo unspecified) | 1 | 103 | 94 | 1.1 | 98*
COc1ccc2[nH]cc(C(=O)CN3CCCC(C)C3)c2c1 (stereo unspecified) | 1.1 | 91 | 88 | 1.1 | -4
COC(C)(C)[C@H](O)COc1c2ccoc2cc2oc(=O)ccc12 | 1 | 0.7* | 0.6* | 0.9 | 0
Cc1cccc(C(C)C)c1NC(=O)COC(=O)c1cccc(S(=O)(=O)N2CCc3ccccc3C2)c1 | 1.1 | 105 | 100 | 1.1 | -7
O=C(Nc1ncccn1)c1ccc(C(F)(F)F)cc1 | 1 | 87 | 91 | 1 | -5
O=C(OC(C(=O)Nc1ccc([N+](=O)[O-])cc1Br)c1ccccc1)c1ccccc1 (stereo unspecified) | 0.8 | · | · | 0.9 | 100*
Nc1nonc1-n1nnc(C(=O)N/N=C/c2ccc(Br)cc2)c1CSC1=NCCS1 | 1 | 47 | 41 | 0.9 | 13
CCOC(=O)C1=C(CNCCOc2ccc(OC)cc2)NC(=O)NC1c1ccc2c(c1)OCO2 (stereo unspecified) | 0.9 | · | · | 0.9 | 16
Cc1ccc(NC(=O)CN(C)C(=O)COc2ccc(C(=O)c3ccc(F)cc3)cc2)cc1 | 0.9 | 79 | 86 | 0.9 | 11
CNCc1ccccc1OCC(=O)Nc1ccccc1 | 1 | 83 | 95 | 0.9 | -1
CS(=O)(=O)N(CC(=O)NCc1ccccc1)Cc1ccc(Cl)cc1 | 1.1 | 91 | 96 | 1 | -3
Cc1nnc(SCC(=O)c2ccc(Br)cc2)s1 | 1 | · | · | 0.8 | -5
O=C(CC1SC(=Nc2ccc(OC(F)F)cc2)N(CCN2CCOCC2)C1=O)Nc1ccc(F)cc1F (stereo unspecified) | 1 | · | · | 0.9 | 62*
CCOC(=O)c1c(-c2ccccc2)csc1NC(=O)CSc1nncs1 | 0.9 | 77 | 77 | 0.8 | 13
O=S(=O)(c1ccc(S(=O)(=O)N2CCOCC2)cc1)N1CCCC1 | · | · | · | · | -6
Cc1cc(NC(c2cccnc2)c2ccc3cccnc3c2O)no1 (stereo unspecified) | 0.6 | 5 | 4.3* | 0.9 | 99*
CCCCOP(=O)(OCCCC)C1(NS(=O)(=O)c2ccccc2)C=CC(=O)c2ccccc21 (stereo unspecified) | 0.6 | 67 | 87 | 0.7 | 100*
CN1C=C/C(=C\c2cc[n+](C)c3ccccc23)c2ccccc21 | 0.4 | · | · | 0.4 | 101*
O=C(COC(=O)c1ncc(Cl)c(Cl)c1Cl)c1ccc(Cl)s1 | 1.1 | 93 | 80 | 1.1 | 49
Cc1nnc(SCc2ccc(Cl)cc2)n1CC1CCCO1 (stereo unspecified) | 1 | 84 | 96 | 1.1 | -6
CC(C)NC(=O)NC(=O)COc1ccc(Br)cc1Br | 1 | 98 | 89 | 1 | 67*
CC1=NN(c2ccc(F)cc2)C(=O)C1C(c1cccc(O)c1)c1c(C)[nH]n(-c2ccc(F)cc2)c1=O (stereo unspecified) | 1.1 | 78 | 71 | 0.9 | 72*
Cc1ccc(NC(=O)C2CC(=O)N(c3ccc4c5c(cccc35)CC4)C2)cc1 (stereo unspecified) | 1 | 89 | 96 | 1 | 12
COc1cc(N/N=C/c2ccccc2O)ncn1 | 0.9 | 6 | 13 | 0.8 | 82*
CCOC(=O)C1CCN(CC(O)COCc2cccs2)CC1 (stereo unspecified) | 1 | · | · | 1 | 79*
C(=C\c1ccccc1)/CN1CCN(Cc2nc(Cc3ccccc3)no2)CC1 | 1 | · | · | 1 | 80*
